# Measurements collected from several papers.
# BRAF V600E: Serine/threonine-protein kinase B-raf (BRAF, Homo sapiens, UniProt P15056, V600E)
# SMARCA2: SWI/SNF-related matrix-associated actin-dependent regulator of chromatin subfamily A member 2 (SMARCA2, Homo sapiens, UniProt P51531)
# BPTF: Nucleosome-remodeling factor subunit BPTF (BPTF, Homo sapiens, UniProt Q12830)
# PADI2: Protein-arginine deiminase type-2 (PADI2, Homo sapiens, UniProt Q9Y2J8)
# Map2k4: Dual specificity mitogen-activated protein kinase kinase 4 (Map2k4, Mus musculus, UniProt P47809)
SMILES,target,assay,system,conditions,measurement,value
COc1ccc(S(N)(=O)=O)cc1C(=O)NCCCN1CCN(c2ccccc2OC)CC1,"D(2) dopamine receptor (DRD2, Homo sapiens, UniProt P14416)","enzyme activity, inhibitor",,10 µM,inhibition,62.4%
Cc1ccc(C(CS(=O)(=O)c2ccccc2)=NNc2nc(C)c(N=Nc3ccccc3)s2)cc1,BRAF V600E,"enzyme activity, inhibitor, ATP luminescence",,10 nM,inhibition,26%
Nc1ncnc2occ(-c3ccc(NC(=O)Nc4cc(C(F)(F)F)ccc4F)cc3)c12,"Mitogen-activated protein kinase 4 (MAPK4, Homo sapiens, UniProt P31152)","cell-free assay, inhibitor",,20 µM,remaining signal,100%
CCC(/C=C1\CCn2c1nc(=O)c1c(Cl)c(Cl)ccc12)CC,SMARCA2,"thermal stability, DSF",,100 µM,ΔTm,2.86 °C
Cc1cc2c(cc1N1C(=O)c3cccc4c(Cl)ccc(c34)C1=O)n(C)c(=O)n2C,BPTF,"thermal stability, DSF",,10 µM,ΔTm,0 °C
Cc1ccc(C(=O)Nc2ccc(CN3CCN(C)CC3)c(C(F)(F)F)c2)cc1C#Cc1cnc2cccnn12,"Serine/threonine-protein kinase Nek5 (NEK5, Homo sapiens, UniProt Q6P3R8)","enzyme activity, inhibitor",,23.5 nM,remaining activity,97%
N=C(CCl)NCCC[C@H](NC(=O)c1ccccc1C(=O)O)c1nn[nH]n1,PADI2,"enzyme activity, inhibitor",,,kinact/KI,162 M⁻¹ s⁻¹
Cc1cnc(NC2CCOCC2)nc1-n1cnc(C(=O)NC(CN)c2cc(F)cc(Cl)c2)c1 (stereo not drawn),Map2k4,"enzyme activity, inhibitor, radiometric",,1 µM,remaining activity,63%
CCC(CC)C1CC12CCn1c2nc(=O)c2c(Cl)cccc21 (stereo not drawn),SMARCA2,"thermal stability, DSF",,100 µM,ΔTm,1.4 °C
Cc1cnc(Nc2ccc(OCCN3CCCC3)cc2)nc1Nc1cccc(S(=O)(=O)NC(C)(C)C)c1,BPTF,"thermal stability, DSF",,10 µM,ΔTm,0.8 °C
CC(C)(C)c1nc(-c2cccc(NS(=O)(=O)c3c(F)cccc3F)c2F)c(-c2ccnc(N)n2)s1,BRAF V600E,"enzyme activity, inhibitor, ATP luminescence",,10 nM,inhibition,34%
Fc1cccc(-n2cnc3c(NCc4nc5c(F)c(F)ccc5[nH]4)nc(N4CCOCC4)nc32)c1,"Microtubule-associated serine/threonine-protein kinase 1 (MAST1, Homo sapiens, UniProt Q9Y2H9)","binding, competition with immobilised ligand",,10 µM,binding vs control,23%
CCC(C)/C=C1\CCn2c1nc(=O)c1c(Cl)cccc12 (stereo not drawn),SMARCA2,"thermal stability, DSF",,100 µM,ΔTm,3.77 °C
Cc1ccc(C(CS(=O)(=O)c2ccccc2)=NNC2=NC(=O)C(=NNc3ccc(Cl)cc3)S2)cc1,BRAF V600E,"enzyme activity, inhibitor, ATP luminescence",,10 nM,inhibition,27%
Cc1cc(=O)oc2cc(NC(=O)[C@@H](N)CCCNC(=N)N)ccc12,"Endoplasmic reticulum aminopeptidase 2 (ERAP2, Homo sapiens, UniProt Q6P179)","enzyme activity, substrate",,,Km,88 µM
CCCOc1ccc(OC)c(F)c1C(=O)c1ccc(C(=O)N[C@@H]2CNC[C@H]2NC(=O)c2ccc3[nH]ncc3c2)cc1,Map2k4,"enzyme activity, inhibitor",,10 µM,remaining activity,120%
CCC(/C=C1\CCn2c1nc(=O)c1cc(Cl)ccc12)CC,SMARCA2,"thermal stability, DSF",,100 µM,ΔTm,-0.49 °C
CC(=O)N[C@H]1CSSC[C@@H](C(=O)N[C@H](Cc2c[nH]c3ccccc23)C(N)=O)NC(=O)[C@@H](Cc2ccccc2)NC(=O)[C@H](CCCNC(=N)N)NC1=O,"Melanocortin receptor 3 (MC3R, Homo sapiens, UniProt P41968)","cAMP, agonist",HEK293,3 min,Emax,0%
CCC(/C=C1\CCn2c1nc(=O)c1cc(O)ccc12)CC,SMARCA2,"thermal stability, DSF",,100 µM,ΔTm,-0.28 °C
Cc1ccc(C(CS(=O)(=O)c2ccccc2)=NN=C2N=C(c3ccc(C)cc3)CS2)cc1,BRAF V600E,"enzyme activity, inhibitor, ATP luminescence",,0.1 µM,inhibition,43%
CC(C)(C)n1nnc([C@H](CCCNC(=N)CF)NC(=O)c2ccccc2C(=O)O)n1,PADI2,"enzyme activity, inhibitor",,,kinact/KI,2020 M⁻¹ s⁻¹
CCC(CC)CC1CCn2c1nc(=O)c1c(Cl)cccc12 (racemic),SMARCA2,"thermal stability, DSF",,100 µM,ΔTm,1.33 °C
Cc1ccc(C(CS(=O)(=O)c2ccccc2)=NN=C2N=C(c3ccc(Br)cc3)CS2)cc1,BRAF V600E,"enzyme activity, inhibitor, ATP luminescence",,10 µM,inhibition,92%
NCCCC[C@H](NC(=O)[C@@H]1CCCN1C(=O)[C@@H]1CSSC[C@H](NC(=O)CNC(=O)CNC(=O)CN)C(=O)N[C@@H](Cc2ccc(O)cc2)C(=O)N[C@@H](Cc2ccccc2)C(=O)N[C@@H](CCC(N)=O)C(=O)N[C@@H](CC(N)=O)C(=O)N1)C(=O)NCC(N)=O,"Vasopressin V2 receptor (AVPR2, Homo sapiens, UniProt P30518)","cAMP, agonist, TR-FRET",CHO-K1,,Emax,~100%
C[S+]([O-])c1ccc(-c2nc(-c3ccncc3)c(-c3ccc(F)cc3)[nH]2)cc1 (stereo not drawn),SMARCA2,"thermal stability, DSF",,10 µM,ΔTm,0.31 °C
Cc1ccc(C(CS(=O)(=O)c2ccccc2)=NNc2nc(C)c(N=Nc3cccc(C)c3)s2)cc1,BRAF V600E,"enzyme activity, inhibitor, ATP luminescence",,1 µM,inhibition,81%
CC(C)(C)n1nnc([C@H](CCCNC(=N)CCl)NC(=O)c2ccc(-c3ccccc3)cc2)n1,PADI2,"enzyme activity, inhibitor",,,kinact/KI,182 M⁻¹ s⁻¹
